VIM-2 inh – inhibitors of Pseudomonas aeruginosa VIM-2 metallo-beta-lactamase; purified VIM-2, nitrocefin hydrolysis, epi-absorbance fluorescence; AID 1527; inhibition, % at 5.6 µM; 290,000 tested, 0.89% active;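 active means inhibition above the mean of all tested compounds plus 3 SD, cutoff set per screening run, cut at about 7.5% in these data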;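 further: red hydrolysis product quenches plate fluorescence so inhibitors raise well fluorescence; 0% = enzyme with DMSO and 100% = DMSO without enzyme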
HCV NS3 hel inh – blocks Hepatitis C virus NS3 helicase unwinding; 290,000 tested, 0.56% active; inhibition, % at 10.9 µM; AID 1800; NS3 helicase DNA unwinding, Cy5 molecular beacon fluorescence;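 active means inhibition above the mean of all tested compounds plus 3 SD, set per campaign, cut at about 35% in these data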;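 further: 0% = DMSO wells and 100% = thioflavine S control wells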
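System: Hepatitis C virus NS3 helicase domain fragment enzyme | Reagent: Annealed dual-labelled DNA beacon duplex, ATP-started | Compound dosing: 10.9 µM single point, 0.8% DMSO | Incubation: 1 h reaction at 25 °C, ATP-initiated | Technique: Cy5 fluorescence | Evaluation: Percent inhibition from t60/t0 fluorescence ratio | Benchmarks: Low DMSO, high thioflavine S at 110 µM | Replication: Singlicate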
IMP-1 inhibitor – blocks Pseudomonas aeruginosa IMP-1 metallo-beta-lactamase; purified IMP-1, nitrocefin hydrolysis, epi-absorbance fluorescence; inhibition, % at 5.6 µM; 290,000 tested, 0.45% active; AID 1556;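 active means inhibition above the mean plus 3 SD of all compounds in the same screening run, cut at about 4.5% in these data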;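 further: 0% = IMP-1 with DMSO and 100% = DMSO wells lacking enzyme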
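Material – recombinant IMP-1 enzyme, purified · Amount – IMP-1 0.2 nM before substrate addition · Medium – HEPES buffer pH 7.1 with ZnSO4 and Brij 35 · Timing – 25 °C, 15 min preincubation, 25 min reaction · Measured by – plate fluorescence quenching by hydrolysis product, ex 480/em 530 nm · Read-out – percent enzyme inhibition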
PHOSPHO1 block – blocks human PHOSPHO1 phosphatase activity; Q8TCT1; recombinant PHOSPHO1, absorbance phosphatase assay; inhibition, % at 13.3 µM; 290,000 tested, 1.1% active; in the data active means inhibition above about 60%
Target sequence (Q8TCT1 whole entry, looked up): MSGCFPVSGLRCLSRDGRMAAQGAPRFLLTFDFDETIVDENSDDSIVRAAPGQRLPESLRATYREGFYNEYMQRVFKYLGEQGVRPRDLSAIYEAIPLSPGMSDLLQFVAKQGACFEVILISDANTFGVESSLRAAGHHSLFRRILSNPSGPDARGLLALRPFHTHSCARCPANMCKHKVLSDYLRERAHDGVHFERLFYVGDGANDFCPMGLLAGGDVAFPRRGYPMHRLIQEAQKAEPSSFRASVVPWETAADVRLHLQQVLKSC
HCV core dimer – HCV core protein dimerization inhibition. TR-FRET GST/Flag-core106 dimerization, 1536-well. inhibition, % at 5 µM. 300,000 tested, 0.33% active. AID 1899;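 active means inhibition above the mean of all tested compounds plus 3 SD, set per screening campaign, cut at about 45% in these data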
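Test system: GST/Flag-tagged HCV core106 proteins; Medium: KF-containing HEPES buffer, pH 7.45, DTT, CHAPS, BSA; Times: compound-protein-antibody incubation 4 h at 22.5 °C; Detection: TR-FRET 671 and 617 nm emission; Benchmarks: wells lacking GST-core106 and wells with excess unlabelled core106.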
UBC9 SUMO inh – SUMOylation inhibition; P63279; AID 2006; 290,000 tested, 0.36% active; HTRF SUMOylation assay, SAE1/SAE2 + UBC9, in vitro; inhibition, % at 35 µM; in the data active means inhibition above about 50%, passing the limit was not always enough
Target sequence (P63279 whole entry, looked up): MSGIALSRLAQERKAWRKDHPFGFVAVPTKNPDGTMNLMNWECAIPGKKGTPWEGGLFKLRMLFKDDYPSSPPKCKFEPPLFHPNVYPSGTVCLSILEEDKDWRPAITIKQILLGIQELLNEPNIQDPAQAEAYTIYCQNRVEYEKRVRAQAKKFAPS
* = called active by the depositor; . = no result shown; ! = a repeat was not active. This is a sample that favours compounds with a hit; in the whole collection about 3.1% have one here.

SMILES	VIM-2 inh	HCV NS3 hel inh	IMP-1 inhibitor	PHOSPHO1 block	HCV core dimer	UBC9 SUMO inh
CS(=O)(=O)N(CC(=O)Nc1cc(Cl)ccc1Cl)c1ccccc1	-1	11	4.6*	-2	-1	1
CCOC(=O)C1(CCCc2ccccc2)CCN(C(=O)Cn2nc(C)nc2C)CC1	-3	3	-4	22	-1	0
COC(=O)c1ccc(C)c(-n2c(C)cc(C=O)c2C)c1	-2	5	-3	2	-9	4
COC(=O)[C@H](Cc1ccccc1)NC(=O)NCCc1ccc(OC)cc1	-5	-4	-2	39	9	-4
CCn1c(COc2ccc(C)cc2)nnc1SCc1nc2ccccc2[nH]1	-5	3	-3	94*	3	12
CC(C)c1nc(SCC(=O)Nc2nccs2)c2ccccc2n1	-1	-10	-2	32	8	-10
CCN(CC)S(=O)(=O)c1cc(NC(=O)CNc2cccc(S(=O)(=O)N3CCCC3)c2)ccc1C	.	.	.	.	1	.
COc1ccc(/C=C/c2nnc(NC(=O)CSc3ccc(C)cc3)s2)cc1	-3	9	-3	10	-2	50*
CCOC(=O)c1c(C)[nH]c(C)c1C(=O)CSc1nnc(-c2ccncc2)n1C	-2	-3	-4	81*	-6	11
COc1ccc(C)cc1NC(=O)c1nn(C)cc1Br	1	0	-3	24	2	21
COc1ccccc1-c1nc(SCC(=O)Nc2cc(C)on2)c2c(=O)n(C)c(=O)n(C)c2n1	0	-2	-4	65*	-1	14
Cc1cc(OCC(=O)OCC(=O)NCc2ccco2)ccc1Cl	.	.	.	.	-1	.
COc1ccccc1/C=c1\sc2nc(-c3cccs3)nn2c1=O	-4	14	-2	.	.	.
CCCOc1ccc(C2C(C(=O)c3ccc(C)o3)=C(O)C(=O)N2Cc2cccnc2)cc1 (stereo unspecified)	-1	7	-1	46	5	20
Cc1ccccc1C(=O)Nc1scc(-c2ccc(Br)cc2)c1C(=O)O	.	.	.	.	24	.
CCC1Cc2c(nc(N)c3c(N)nc(N4CCOCC4)c(C#N)c23)O1 (stereo unspecified)	1	-7	-2	24	-3	28
COc1ccc(CC(=O)NNC(=S)Nc2ccccc2)cc1Br	-3	4	-4	93*	2	-81
N#Cc1cc[n+](CC(=O)c2ccc(NC(=O)c3ccccc3)cc2)cc1	-1	-20	-4	-86	3	3
Cn1c2ccccc2c2nnc(SCC(=O)NC3CCCC3)nc21	9.2*	6	-2	23	5	-4
CCOC(=O)C1CSc2[nH]c(=O)sc2C1c1ccccc1 (stereo unspecified)	1	2	-3	93*	3	3
O=[N+]([O-])c1c(C(Cl)Cl)nn(-c2ccc(Cl)cc2)c1N1CCCCC1	-2	5	-2	1	1	0
O=C(Nc1ccc(Cl)cc1F)C1CCN(S(=O)(=O)c2cccc3nonc23)CC1	-2	13	-1	6	-3	11
CCOC(=O)N1CCC(=C2c3ccc(Cl)cc3CCc3cccnc32)CC1	-3	-13	-3	74*!	14	-25
N=c1c(C(=O)NCC2CCCO2)cc2c(=O)n3ccccc3nc2n1Cc1ccc(Cl)cc1 (stereo unspecified)	9.9*	-18	3	-30	6	14
COC(=O)c1sc(=S)n(-c2ccccc2OC)c1N	-2	-1	-3	-122	-9	22
SMILES	VIM-2 inh	HCV NS3 hel inh	IMP-1 inhibitor	PHOSPHO1 block	HCV core dimer	UBC9 SUMO inh
O=P(O)(C(O)c1ccccc1)C(O)c1ccccc1 (stereo unspecified)	.	.	.	.	8	.
O=C(NN1CC(C(=O)OCc2ccc(Cl)cc2Cl)CC1=O)c1ccccc1 (stereo unspecified)	-1	-2	-6	61*	.	0
COc1ccc(-n2c(-c3ccc(Br)cc3)c[n+]3c2CCCCC3)cc1	-2	-5	-2	68*	-1	-17
CCC(C)(C(=O)NC1CCCCC1)N(CC1CCCO1)C(=O)Cc1cccs1 (stereo unspecified)	-2	-9	-1	-5	-3	-14
Cc1[nH]n(-c2ccccc2)c(=O)c1N=Nc1ccc(C(N)=O)cc1	12*	1	-2	24	-3	10
COC(=O)c1c(NC(=O)C(=O)N2CCOCC2)sc2c1CCC2	11*	10	1	17	3	13
COC1=C(Nc2ccc(C)cc2)C(=O)c2ccccc2C1=O	7	0	-2	-5	-47	23
CCCc1cc(C(=O)NNC(=S)NC(C)c2ccccc2)cs1 (stereo unspecified)	-3	-1	-3	83*	2	-35
O=c1c(C(c2ccc(O)cc2)c2c(O)nc3n(c2=O)CCCS3)c(O)nc2n1CCCS2	-1	0	-3	65*	1	-1
CCOc1ccc(N(CC(=O)Nc2ccccc2)S(C)(=O)=O)cc1	-3	-7	-3	80*	0	6
O=C(O)CC12CSc3[nH]c(=O)sc3C1c1ccccc1OC2=O (stereo unspecified)	1	10	6.4*	43	-7	25
CN1C(=O)c2cccc3c(S(=O)(=O)Nc4ccc(O)c(C(=O)O)c4)ccc1c23	12*	4	2	14	3	7
O=c1c2ccccc2nc(SCc2ccc([N+](=O)[O-])cc2)n1-c1ccc(Cl)cc1	-2	-1	-4	10	2	13
Cc1ccc(C)c(OCC(=O)Nc2cccc(S(=O)(=O)NC3=NCCCCC3)c2)c1	-1	-2	-2	67*	5	0
COc1cc2[nH]c(=S)n(Cc3ccco3)c(=O)c2cc1OC	-5	-6	-4	69*	6	19
CCN=C1SC(C(=O)Nc2cccc(C)c2)CC(=O)N1CC (stereo unspecified)	-5	0	-4	10	-3	-4
O=c1[nH]c(CSc2nnc(COc3ccccc3)n2-c2ccccc2)nc2ccccc12	-4	1	-3	61*	9	-3
C=CCn1c(CSc2ccccc2[N+](=O)[O-])n[nH]c1=S	2	31	-1	-29	65*	42
COc1ccccc1-c1nnc2sc(-c3ccc(N(C)C)cc3)nn12	-4	4	15*	6	14	8
O=C(O)/C=C/C(=O)Nc1ccc(OC(F)(F)F)cc1Br	0	17	-1	38	-2	10
c1ccc2c(c1)ccc1nnnn12	.	.	.	.	0	.
COc1cccc(-c2nn(C)c3sc(C(=O)NCc4ccc(C)o4)cc23)c1	-1	9	4.7*	-36	12	28
CCCc1ccc(S(=O)(=O)NCc2nnc(SC)n2C)cc1	-2	10	-3	32	-8	0
CC(C)(C)c1ccc(C(=O)Nc2cccc3c(=O)[nH][nH]c(=O)c23)cc1	-3	3	5.9*	-10	1	25
